Reference: ChEMBL document CHEMBL3407426, “Synthesis and biological evaluations of novel endomorphin analogues containing α-hydroxy-β-phenylalanine (AHPBA) displaying mixed μ/δ opioid receptor agonist and δ opioid receptor antagonist activities” (Eur J Med Chem, 2015)
Active and inactive are the calls of the source. Where a SMILES comes first, the peptide text is derived from it. [ ]: non-standard residue; d: D form. ξ: configuration not given here. Dmt = Cc1cc(O)cc(C)c1C[C@H](N)C(=O)O; ξTiq(1-COOH) = O=C(O)C1NCCc2ccccc21

Legend:
[1] = tested on: Mus musculus; assay: Antinociceptive activity in kappa opioid receptor knock out mouse assessed as latency to withdrawal tail at 30 nmol, icv after 30 mins by 55 degC warm-water tail withdrawal assay; type: functional, organism-based
Procedure, shortened: (§1)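 Tail-withdrawal test at 55 °C, read 30 min after i.c.v. dosing (100 or 30 nmol), in MOR KO or KOR KO mice. Wild-type C57BL/6J mice were instead pretreated with naltrindole 20 mg/kg, route given as i.p. in the methods and s.c. in the legend, 20 min before dosing. n = 8 mice; one-way ANOVA with Tukey's test.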

[2] = tested on: Mus musculus; assay: Antinociceptive activity in icv dosed C57BL/6J mouse assessed as latency to withdrawal tail after 20 mins by 55 degC warm-water tail withdrawal assay; type: functional
Procedure, shortened: (§2)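 Mouse 55 °C warm-water tail-withdrawal test with a baseline latency taken before dosing and a 15 s cut-off. Single i.c.v. injection of 5 µL into the lateral ventricle under light isoflurane. Latency measured at 10-min intervals, with dose–response values taken at peak: 20 min for peptides, 30 min for morphine. Mean % antinociception from 8 mice; ED₅₀ with 95% CI.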

[3] = biological target: Mu-type opioid receptor (Homo sapiens) (UniProt P35372); assay: Agonist activity at mu opioid receptor (unknown origin) expressed in HEK293 cells assessed as change in cell morphology at 3.3 uM measured over 30 mins by label free binding assay relative to DAMGO; type: cell-based
Procedure, shortened: (§3)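 Label-free biosensor (BIND) measuring cell spreading as increase in peak wavelength value. MOR in HEK293 cells, DOR in CHO cells, seeded 2 × 10⁴/well on fibronectin/collagen/albumin-coated plates and incubated overnight. Assay buffer was HBSS with 0.5–1% DMSO, equilibrated 30 min at room temperature before a baseline read. Compound added to a final 3.3 µM and read over 30 min. Response given as % of DAMGO 300 nM (MOR, n = 2) or DPDPE 10 nM (DOR, n = 4).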

[4] = tested on: Mus musculus; assay: Antinociceptive activity in icv dosed C57BL/6J mouse assessed as latency to withdrawal tail administered first dose for 8 hrs followed by second dose measured after 20 mins by 55 degC warm-water tail withdrawal assay; type: functional
Procedure, shortened: (§4)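 Acute tolerance in the mouse 55 °C warm-water tail-withdrawal test, 15 s cut-off. First i.c.v. dose at time 0 (morphine 3 nmol or test peptide 2 nmol), then a second i.c.v. dose of 0.1–100 nmol 8 h later. Latency read 30 min after the second dose for morphine and 20 min for the peptide. n = 8 mice per point; ED₅₀ with 95% CI by nonlinear regression.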

[5] = biological target: T1, Delta-type opioid receptor (Homo sapiens, UniProt P41143); assay: Agonist activity at delta opioid receptor (unknown origin) expressed in CHO cells assessed as change in cell morphology measured over 30 mins by label free binding assay; type: cell-based
Procedure, shortened: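 DOR-expressing CHO cells on coated plates in a label-free BIND biosensor, with the increase in peak wavelength value read over 30 min after compound addition. HBSS buffer with 0.5–1% DMSO, baseline read first. Points are means of two separate assays.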

[6] = tested on: Mus musculus; assay: Inhibition of mu opioid receptor agonist morphine-induced antinociceptive activity in C57BL/6J mouse assessed as latency to withdrawal tail at 30 nmol, icv administered 90 mins prior to morphine treatment measured after 40 mins by 55 degC warm-water tail withdrawal assay; type: functional, organism-based
Procedure, shortened: (§5)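 C57BL/6J mice given 30 nmol i.c.v. 90 min before morphine 10 mg/kg i.p., U50,488 10 mg/kg i.p., or SNC-80 100 nmol i.c.v. Tail-withdrawal at 55 °C measured 40 min after the agonist. n = 8 mice; Student's t-test.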

[7] = biological target: Delta-type opioid receptor (Rattus norvegicus, UniProt P33533); assay: Displacement of [3H]DPDPE from rat cortex delta opioid receptor after 2.5 hrs by liquid scintillation counting analysis
[8] = Half life in rat brain homogenate at 10 uM; type: ADME, tissue-based
Procedure, shortened: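 Peptide at a final 10 µM in rat brain homogenate (protein 21.2 mg/mL), incubated at 37 °C. Aliquots quenched in acetonitrile with internal standard in triplicate, centrifuged, and analysed by LC-MS/MS in MRM mode. Half-life from pseudo-first-order loss of the analyte/internal-standard ratio; mean of at least three experiments ± SEM.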

[9] = tested on: Mus musculus; assay: Toxicity in C57BL/6J mouse assessed as impairment of locomotor co-ordination at 100 nmol, icv administered 15 mins prior to assessment in accelerated speed trials measured over 60 mins by rotorod test; type: organism-based; conditions: in vivo, icv_or_intrathecal, 1 h
Procedure, shortened: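 Rotorod test after seven habituation trials, the last used as baseline. Mice given vehicle (50% DMSO) or 100 nmol i.c.v. Latency to fall recorded over 60 min and expressed as % change from baseline per 10 min. 8–18 mice; two-way ANOVA.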

[10] = tested on: Mus musculus; assay: Antinociceptive activity in wild type C57BL/6J mouse assessed as latency to withdrawal tail at 30 nmol, icv treated with delta opioid receptor anatgonist naltrindole for 20 mins prior to compound addition measured after 30 mins by 55 degC warm-water tail withdrawal assay; type: functional, organism-based; procedure, shortened: as §1
[11] = tested on: Mus musculus; assay: Antinociceptive activity in mu opioid receptor knock out mouse assessed as latency to withdrawal tail at 30 nmol, icv after 30 mins by 55 degC warm-water tail withdrawal assay; type: functional, organism-based; procedure, shortened: as §1
[12] = tested on: Mus musculus; assay: Antinociceptive activity in C57BL/6J mouse assessed as latency to withdrawal tail at 100 nmol, icv measured up to 80 mins by 55 degC warm-water tail withdrawal assay; type: functional, organism-based; procedure, shortened: as §2
[13] = biological target: T1, Delta-type opioid receptor; assay: Agonist activity at delta opioid receptor (unknown origin) expressed in CHO cells assessed as inhibition of forskolin-induced cAMP production at 500 nM after 30 mins by europium cryptate/d2 dye-based FRET analysis relative to DPDPE; type: functional, cell-based
Procedure, shortened: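 DOR-expressing CHO cells, 20,000/well, exposed to test compound at 500 nM with 4 µM forskolin in PBS containing 1 mM IBMX for 30 min at room temperature. Cells then lysed with Europium cryptate and d2 acceptor reagents for 1 h, and cAMP read by FRET. Expressed as % of the 500 nM DPDPE response, n = 4.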

[14] = tested on: Mus musculus; assay: Inhibition of kappa opioid receptor agonist U50,488-induced antinociceptive activity in C57BL/6J mouse assessed as latency to withdrawal tail at 30 nmol, icv administered 90 mins prior to U50,488 treatment measured after 40 mins by 55 degC warm-water tail withdrawal assay; type: functional, organism-based; procedure, shortened: as §5
[15] = biological target: T1, Delta-type opioid receptor; assay: Agonist activity at delta opioid receptor (unknown origin) expressed in CHO cells assessed as change in cell morphology at 3.3 uM measured over 30 mins by label free binding assay relative to DPDPE; type: cell-based; procedure, shortened: as §3
[16] = tested on: Mus musculus; assay: Inhibition of delta opioid receptor agonist SNC-80-induced antinociceptive activity in C57BL/6J mouse assessed as latency to withdrawal tail at 30 nmol, icv administered 90 mins prior to SNC-80 treatment measured after 40 mins by 55 degC warm-water tail withdrawal assay; type: functional, organism-based; procedure, shortened: as §5
[17] = biological target: Mu-type opioid receptor (Rattus norvegicus, UniProt P33535); assay: Displacement of [3H]DAMGO from rat cortex mu opioid receptor after 30 mins by liquid scintillation counting analysis
Procedure, shortened: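 Rat cortex membranes prepared in 50 mM Tris pH 7.4, spun 16,500 rpm for 10 min, and incubated 30 min at 37 °C. Competition against [³H]DAMGO. Assay ended by filtration on BSA-soaked GF/B filters. Ki values are means of two experiments.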

[18] = tested on: Mus musculus; assay: Antinociceptive activity in wild type C57BL/6J mouse assessed as latency to withdrawal tail at 100 nmol, icv treated with delta opioid receptor anatgonist naltrindole for 20 mins prior to compound treatment measured after 30 mins by 55 degC warm-water tail withdrawal assay; type: functional, organism-based; procedure, shortened: as §1
[19] = tested on: Mus musculus; assay: Antinociceptive activity in mu opioid receptor knock out mouse assessed as latency to withdrawal tail at 100 nmol, icv after 30 mins by 55 degC warm-water tail withdrawal assay; type: functional, organism-based; procedure, shortened: as §1
[20] = tested on: Mus musculus; assay: Antinociceptive activity in kappa opioid receptor knock out mouse assessed as latency to withdrawal tail at 100 nmol, icv after 30 mins by 55 degC warm-water tail withdrawal assay; type: functional, organism-based; procedure, shortened: as §1
[21] = tested on: Mus musculus; assay: Antinociceptive activity in icv dosed C57BL/6J mouse assessed as latency to withdrawal tail after 30 mins by 55 degC warm-water tail withdrawal assay; type: functional; procedure, shortened: as §2
[22] = tested on: Mus musculus; assay: Antinociceptive activity in icv dosed C57BL/6J mouse assessed as latency to withdrawal tail administered first dose for 8 hrs followed by second dose measured after 30 mins by 55 degC warm-water tail withdrawal assay; type: functional; procedure, shortened: as §4

T1 sequence (P41143 whole entry): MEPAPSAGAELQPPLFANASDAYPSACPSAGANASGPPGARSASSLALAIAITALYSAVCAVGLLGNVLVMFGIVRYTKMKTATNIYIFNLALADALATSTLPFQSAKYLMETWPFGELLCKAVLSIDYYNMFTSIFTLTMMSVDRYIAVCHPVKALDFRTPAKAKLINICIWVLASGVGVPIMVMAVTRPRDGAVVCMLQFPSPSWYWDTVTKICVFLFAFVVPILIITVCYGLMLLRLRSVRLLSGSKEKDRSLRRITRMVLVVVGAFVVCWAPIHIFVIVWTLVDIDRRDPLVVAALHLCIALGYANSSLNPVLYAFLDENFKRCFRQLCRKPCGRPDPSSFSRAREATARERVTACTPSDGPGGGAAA
Delta-type opioid receptor (Rattus norvegicus, UniProt P33533), sequence (P33533 whole entry): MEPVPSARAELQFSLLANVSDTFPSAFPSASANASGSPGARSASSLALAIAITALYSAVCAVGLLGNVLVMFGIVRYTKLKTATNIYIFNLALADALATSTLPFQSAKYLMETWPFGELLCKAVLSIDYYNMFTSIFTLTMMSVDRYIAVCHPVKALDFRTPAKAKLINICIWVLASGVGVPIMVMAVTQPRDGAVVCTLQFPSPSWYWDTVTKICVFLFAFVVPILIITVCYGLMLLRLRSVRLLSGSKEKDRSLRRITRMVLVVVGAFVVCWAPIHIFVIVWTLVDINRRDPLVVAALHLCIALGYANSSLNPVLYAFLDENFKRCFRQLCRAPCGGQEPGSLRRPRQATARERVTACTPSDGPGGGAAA
Mu-type opioid receptor, sequence (P33535 whole entry): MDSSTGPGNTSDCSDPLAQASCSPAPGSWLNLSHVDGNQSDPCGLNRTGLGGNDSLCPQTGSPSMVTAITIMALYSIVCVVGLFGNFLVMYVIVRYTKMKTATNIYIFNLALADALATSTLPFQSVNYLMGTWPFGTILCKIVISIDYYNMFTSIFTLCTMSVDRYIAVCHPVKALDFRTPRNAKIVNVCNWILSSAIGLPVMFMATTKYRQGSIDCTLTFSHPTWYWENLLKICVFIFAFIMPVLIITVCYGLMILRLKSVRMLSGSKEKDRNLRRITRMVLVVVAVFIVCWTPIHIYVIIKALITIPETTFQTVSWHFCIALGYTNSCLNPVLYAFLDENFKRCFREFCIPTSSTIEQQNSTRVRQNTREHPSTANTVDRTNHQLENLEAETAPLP
Mu-type opioid receptor (Homo sapiens), sequence (P35372 whole entry): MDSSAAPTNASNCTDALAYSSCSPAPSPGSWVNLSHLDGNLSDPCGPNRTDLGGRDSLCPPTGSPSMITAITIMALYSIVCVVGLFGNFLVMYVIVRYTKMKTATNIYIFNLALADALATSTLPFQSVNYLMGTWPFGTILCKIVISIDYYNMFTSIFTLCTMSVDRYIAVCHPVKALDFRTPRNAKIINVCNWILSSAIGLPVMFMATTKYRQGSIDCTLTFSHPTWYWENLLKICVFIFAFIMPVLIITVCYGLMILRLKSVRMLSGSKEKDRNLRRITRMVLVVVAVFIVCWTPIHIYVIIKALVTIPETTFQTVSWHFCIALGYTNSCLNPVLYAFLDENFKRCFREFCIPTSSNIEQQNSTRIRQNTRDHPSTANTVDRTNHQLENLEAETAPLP

Compound	Activity [2]	ED50 [2] [nmol]	Activity [3] [%]	Ki [7] [nM]	half-life at 10 µM [8] [min]	Activity [9]	inhibition [13] [%]	Activity [15] [%]	Ki [17] [nM]	also measured
Cc1cc(O)cc(C)c1C[C@H](N)C(=O)N1CCc2ccccc2C1C(=O)N[C@@H](Cc1ccccc1)[C@@H](O)C(=O)N[C@@H](Cc1ccccc1)C(N)=O (stereo partly drawn)	Dose-dependent effect	1.98	42	0.7	> 120	Non-toxic	66	30	8	Activity [1]: inactive; ED50 [4]: 0.86 nmol; EC50 [5]: 23 nM; inhibition [6]: inactive; Activity [10]: inactive; Activity [11]: inactive; Activity [12]: Active; inhibition [14]: inactive; inhibition [16]: Active
Cc1cc(O)cc(C)c1C[C@H](N)C(=O)N1CCc2ccccc2C1C(=O)N[C@@H](Cc1ccccc1)C(=O)N[C@@H](Cc1ccccc1)C(N)=O (stereo partly drawn) (H-[Dmt][ξTiq(1-COOH)]FF-NH2)	Dose-dependent effect	21.7	61	2	6.11	Toxic	73	46	5	Activity [18]: inactive; Activity [19]: inactive; Activity [20]: inactive
CN1CC[C@]23c4c5ccc(O)c4O[C@H]2[C@@H](O)C=C[C@H]3[C@H]1C5 [MORPHINE]										Activity [21]: Dose-dependent effect; ED50 [21]: 2.35 nmol; ED50 [22]: 22.5 nmol
